Test [1] deals with West Nile virus. Kind of test: Inhibition of WNV NS2B/NS3 protease using Bz-Nle-Lys-Arg-Arg-AMC as substrate at 25 uM by spectrofluorometric analysis relative to control. The essentials:
(§1)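 Protease (DENV2 NS2B-NS3pro 25 nM; WNV NS2B-NS3pro with 5-residue linker 28 nM) incubated with inhibitor in DMSO, 15 min at 37 °C, in 200 mM Tris·HCl pH 9.5, 6 mM NaCl, 30% glycerol. Reaction started with 5.0 μM substrate. AMC release read at ex 380/em 460 nm. No-protease background subtracted; no-inhibitor control taken as 100%. Triplicates.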

The test system of test [2] is West Nile virus. Kind of test: Inhibition of WNV NS2B/NS3 protease using Bz-Nle-Lys-Arg-Arg-AMC as substrate at 10 uM by spectrofluorometric analysis relative to control. A digest of the protocol: as §1
Test [3] relates to dengue virus type 2. Kind of test: Inhibition of DENV2 NS2B/NS3 protease expressed in Escherichia coli Top 10 F' using Bz-Nle-Lys-Arg-Arg-AMC as substrate at 25 uM by spectroflorometer analysis relative to control. A digest of the protocol: as §1
The test system of test [4] is dengue virus type 2. In words: Inhibition of DENV2 NS2B/NS3 protease expressed in Escherichia coli Top 10 F' using Bz-Nle-Lys-Arg-Arg-AMC as substrate at 10 uM by spectroflorometer analysis relative to control. A digest of the protocol: as §1
Test [5] is described as follows: Competitive inhibition of DENV2 NS2B/NS3 protease expressed in Escherichia coli Top 10 F' using Bz-Nle-Lys-Arg-Arg-AMC as substrate by Michaelis-Menten equation analysis. Details: species or system dengue virus type 2. The essentials: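 DENV2 NS2B-NS3pro construct (NS2B hydrophilic cofactor joined to NS3 protease via Q-R), 25 nM, in 200 mM Tris·HCl pH 9.5, 6 mM NaCl, 30% glycerol, 0.1% CHAPS at 37 °C. Inhibitor at 0, 1.0, 3.0 and 5.0 μM; substrate 0-50 μM; started with enzyme. Initial rates from AMC fluorescence (ex 380/em 460 nm) every 1.5 min, under 5% conversion. Duplicates, repeated three times. Ki from secondary plot of Km,app against inhibitor.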

Test [6] can be described thus: Inhibition of WNV NS2B/NS3 protease using Bz-Nle-Lys-Arg-Arg-AMC as substrate by spectrofluorometric analysis relative to control. Details: species or system West Nile virus. A digest of the protocol:
(§2)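 IC50 run in the same single-point format (DENV2 protease 25 nM, WNV protease 28 nM; 15 min preincubation at 37 °C, pH 9.5 Tris buffer, 5.0 μM substrate, fluorescence ex 380/em 460 nm). Twelve inhibitor levels from 10 nM to 25 μM. IC50 from a sigmoidal fit of activity relative to the no-inhibitor control. Triplicates.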

Test [7] in a line: Inhibition of DENV2 NS2B/NS3 protease expressed in Escherichia coli Top 10 F' using Bz-Nle-Lys-Arg-Arg-AMC as substrate by spectroflorometer analysis relative to control. Further details: species or system dengue virus type 2. A digest of the protocol: as §2

We go through 24 compounds from ChEMBL document CHEMBL2311301, “Design, synthesis and characterization of novel 1,2-benzisothiazol-3(2H)-one and 1,3,4-oxadiazole hybrid derivatives: potent inhibitors of Dengue and West Nile virus NS2B/NS3 proteases” (Bioorg Med Chem, 2013).

With `O=c1c2ccccc2sn1C(Cc1ccccc1)c1nnc(-c2cccs2)o1` (centres undefined), the inhibition with West Nile virus [1] stood at 59.7%; in the test with West Nile virus [2], 43.7%; in the test with dengue virus type 2 [3], 69.8%; in the test on dengue virus type 2 [4] it was 52.3%.
Consider `O=c1c2ccccc2sn1C(Cc1ccccc1)c1nnc(-c2cccnc2)o1` (centres undefined), for which the inhibition in the test on West Nile virus [1] is 62.5%; with West Nile virus [2] it was 55.8%; with dengue virus type 2 [3], 70%; in the test on dengue virus type 2 [4], 58.1%.
`O=c1c2ccccc2sn1C(Cc1ccccc1)c1nnc(-c2ccccc2)o1` (centres undefined): the inhibition stood at 64.1% with West Nile virus [1], 51.7% with West Nile virus [2], 69.2% with dengue virus type 2 [3] and 56.7% in the test with dengue virus type 2 [4].
For `O=c1c2ccccc2sn1Cc1nnc(-c2cccc(F)c2)o1`, the inhibition was 10.1% with West Nile virus [1], 7.68% in the test on West Nile virus [2], 9.11% in the test on dengue virus type 2 [3] and 3.24% with dengue virus type 2 [4].
The matching figures for `O=c1c2ccccc2sn1C(Cc1ccccc1)c1nnc(-c2cccc(F)c2)o1` (centres undefined): 38.9%, 30.4%, 50.9% and 39%.
On to `CCCc1nnc(C(Cc2ccccc2)n2sc3ccccc3c2=O)o1` (centres undefined), for which the inhibition in the test with West Nile virus [1] is 46.2%; with West Nile virus [2], 34.9%; with dengue virus type 2 [3], 36.7%; with dengue virus type 2 [4], 25.6%.
The matching figures for `CCc1nnc(C(Cc2ccccc2)n2sc3ccccc3c2=O)o1` (centres undefined): 44.3%, 25.1%, 34.2% and 22.5%.
The matching figures for `O=c1c2ccccc2sn1C(Cc1ccccc1)c1nnc(-c2ccc(F)cc2)o1` (centres undefined): 59.1%, 51.1%, 75.7% and 60.3%.
On to `N#Cc1ccc(-c2nnc(C(Cc3ccccc3)n3sc4ccccc4c3=O)o2)cc1` (centres undefined), for which the inhibition stood at 70.9% with West Nile virus [1], 63.6% in the test with West Nile virus [2], 72.9% with dengue virus type 2 [3] and 63.9% in the test on dengue virus type 2 [4].
As to `O=c1c2ccccc2sn1C(Cc1ccccc1)c1nnc(-c2ccc(Cl)cc2)o1` (centres undefined), the inhibition came to 63.2% in the test on West Nile virus [1], 53.5% in the test with West Nile virus [2], 70.5% in the test on dengue virus type 2 [3] and 53.2% in the test on dengue virus type 2 [4].
`O=c1c2ccccc2sn1C(Cc1ccccc1)c1nnc(Cc2ccccc2)o1` (centres undefined): the inhibition came to 30.1% with West Nile virus [1], 20.5% with West Nile virus [2], 31.2% with dengue virus type 2 [3] and 22.4% in the test with dengue virus type 2 [4].
As for `O=c1c2ccccc2sn1C(Cc1ccccc1)c1nnc(-c2ccncc2)o1` (centres undefined), the inhibition in the test with West Nile virus [1] amounted to 72.7%; in the test with West Nile virus [2], 63.1%; in the test with dengue virus type 2 [3], 70.9%; in the test on dengue virus type 2 [4], 62.4%.
In the case of `O=c1c2ccccc2sn1Cc1nnc(-c2cccc(Cl)c2)o1`, the inhibition came to 9.15% with West Nile virus [1], 6.15% with West Nile virus [2], 16.7% in the test with dengue virus type 2 [3] and 5.21% with dengue virus type 2 [4].
The matching figures for `COc1ccc(Cc2nnc(C(C)n3sc4ccccc4c3=O)o2)cc1` (centres undefined): 9.79%, 4.17%, 17.8% and 8.08%.
On to `COc1ccc(Cc2nnc(Cn3sc4ccccc4c3=O)o2)cc1`, for which the inhibition in the test with West Nile virus [1] is 8.68%; with West Nile virus [2], 5.96%; in the test with dengue virus type 2 [3] it was 7.9%; in the test with dengue virus type 2 [4], 5.27%.
Take `Cc1nnc(C(Cc2ccccc2)n2sc3ccccc3c2=O)o1` (centres undefined): the inhibition with West Nile virus [1] amounted to 40.4%; in the test on West Nile virus [2], 22.3%; in the test with dengue virus type 2 [3], 31.6%; in the test on dengue virus type 2 [4] it was 20%.
For the compound `COc1ccc(Cc2nnc(C(Cc3ccccc3)n3sc4ccccc4c3=O)o2)cc1` (centres undefined), the inhibition in the test on West Nile virus [1] was determined as 34.9%; in the test on West Nile virus [2], 24.2%; in the test with dengue virus type 2 [3], 38.6%; in the test with dengue virus type 2 [4] it was 28.5%.
As for `O=c1c2ccccc2sn1C(Cc1ccccc1)c1nnc(-c2cccc(Cl)c2)o1` (centres undefined), the inhibition is 43.1% with West Nile virus [1], 29% with West Nile virus [2], 42.1% with dengue virus type 2 [3] and 34.3% in the test on dengue virus type 2 [4].
Compound `COc1ccc(-c2nnc(C(Cc3ccccc3)n3sc4ccccc4c3=O)o2)cc1` (centres undefined) showed a Ki in test [5] of 3.61 µM. Also, the IC50 in test [6] was determined as 4.22 µM; in test [7] it was 3.75 µM. Besides, the inhibition in the test on West Nile virus [1] stood at 73.4%; with West Nile virus [2], 68.6%; in the test on dengue virus type 2 [3] it was 80%; with dengue virus type 2 [4], 65.5%.
`CCOc1ccc(-c2nnc(C(Cc3ccccc3)n3sc4ccccc4c3=O)o2)cc1` (centres undefined): the inhibition in the test with West Nile virus [1] amounted to 71.8%; in the test on West Nile virus [2], 56.1%; with dengue virus type 2 [3], 61.3%; in the test with dengue virus type 2 [4], 40.6%.
In the case of `O=c1c2ccccc2sn1C(CCc1ccccc1)c1nnc(-c2cccc(Cl)c2)o1` (centres undefined), the inhibition with West Nile virus [1] came to 33.9%; with West Nile virus [2] it was 23.9%; with dengue virus type 2 [3] it was 35%; in the test with dengue virus type 2 [4] it was 26.1%.
The matching figures for `O=c1c2ccccc2sn1C(Cc1cccc(F)c1)c1nnc(-c2cccc(Cl)c2)o1` (centres undefined): 35.6%, 27.4%, 31.6% and 16%.
Consider `O=c1c2ccccc2sn1C(Cc1ccccc1)c1nnc(-c2ccco2)o1` (centres undefined), for which the inhibition with West Nile virus [1] amounted to 57.7%; with West Nile virus [2] it was 44.3%; in the test with dengue virus type 2 [3], 64.7%; with dengue virus type 2 [4] it was 52.3%.
Take `O=c1c2ccccc2sn1Cc1nnc(Cc2ccccc2)o1`: the inhibition stood at 14.7% in the test on West Nile virus [1], 8.27% with West Nile virus [2], 16.4% in the test on dengue virus type 2 [3] and 3.56% in the test with dengue virus type 2 [4].
